Test results published in ChEMBL document CHEMBL4376859, “Prodrugs for nitroreductase-based cancer therapy-3: Antitumor activity of the novel dinitroaniline prodrugs/Ssap-NtrB enzyme suicide gene system: Synthesis, in vitro and in silico evaluation in prostate cancer” (Eur J Med Chem, 2020).
The source made the active and inactive calls. The calls are words filed in the database; no cut-off is given here.

What was measured:
[1] = system: Hep 3B2; experiment: Cytotoxicity against human Hep3B cells assessed as cell viability at 9 to 150 uM after 48 hrs by MTT assay relative to control; format: functional
Summary of the method: (§1)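 Hep3B hepatoma, PC-3 prostate cancer and HUVEC (healthy control) cells were exposed to nitro compounds at 150, 75, 38, 19 and 9 µM for 24 h and 48 h. Viability was read by MTT assay, and IC50 values were derived from the growth inhibition curves.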

[2] = Cytotoxicity against human HUVEC cells assessed as cell viability at 9 to 150 uM after 48 hrs by MTT assay relative to control; format: cell-based; settings: read-out: Activity; summary of the method: as §1
[3] = system: Hep 3B2; experiment: Cytotoxicity against human Hep3B cells assessed as cell viability at 9 to 150 uM after 24 hrs by MTT assay relative to control; format: functional; summary of the method: as §1
[4] = Cytotoxicity against human HUVEC cells assessed as cell viability at 9 to 150 uM after 24 hrs by MTT assay relative to control; format: cell-based; settings: read-out: Activity; summary of the method: as §1
[5] = biological target: T1, Putative nitroreductase (Staphylococcus saprophyticus subsp. saprophyticus (strain ATCC 15305 / DSM20229 / NCIMB 8711 / NCTC 7292 / S-41), UniProt Q4A0P1); experiment: Substrate activity at Staphylococcus saprophyticus nitroreductase NtrB assessed as Kcat/Km using NADH as cofactor in Tris-Cl buffer at pH 7.5 by HPLC analysis relative to CB1954/NfsB; format: ADME
T1 sequence (Q4A0P1 whole entry): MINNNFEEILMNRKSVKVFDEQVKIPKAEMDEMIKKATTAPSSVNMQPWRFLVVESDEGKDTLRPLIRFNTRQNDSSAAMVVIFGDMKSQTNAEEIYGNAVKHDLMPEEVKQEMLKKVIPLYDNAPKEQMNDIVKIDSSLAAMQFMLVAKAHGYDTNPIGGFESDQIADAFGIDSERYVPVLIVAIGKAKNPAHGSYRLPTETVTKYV

[6] = biological target: T1, Putative nitroreductase; experiment: Substrate activity at Staphylococcus saprophyticus nitroreductase expressed in Escherichia coli BL21 (DE3) assessed as retention time by HPLC analysis; format: ADME
[7] = biological target: T1, Putative nitroreductase; experiment: Substrate activity at Staphylococcus saprophyticus nitroreductase NtrB assessed as enzyme specific activity using NADH as cofactor in Tris-Cl buffer at pH 7.5 by HPLC analysis; format: ADME
[8] = system: PC-3; experiment: Cytotoxicity against human PC3 cells assessed as cell viability at 9 to 150 uM after 24 hrs by MTT assay relative to control; format: functional; summary of the method: as §1
[9] = system: PC-3; experiment: Cytotoxicity against human PC3 cells […] Staphylococcus saprophyticus nitroreductase NtrB assessed as reduction in cell viability in presence of NADH as cofactor after 48 hrs by SRB assay; format: functional, cell-based; settings: PC-3, 48 h
Summary of the method: (§2)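 Compounds were reduced outside the cells by purified His-tag (Ni column) Ssap-NtrB. The reaction mix held 600 µM NADH and compound (150, 39, 9 µM, or 180, 18, 1.8 nM) and was applied to PC-3 cells. Controls were compound alone in 25 mM Tris/HCl pH 7.5, and enzyme alone at 31 µg/mL. After 48 h, SRB absorbance was read at 492 nm and converted to % viability.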

[10] = system: PC-3; experiment: Cytotoxicity against human PC3 cells assessed as reduction in cell viability after 48 hrs by SRB assay; format: functional, cell-based; summary of the method: as §2
[11] = system: PC-3; experiment: Cytotoxicity against human PC3 cells assessed as cell viability at 9 to 150 uM after 48 hrs by MTT assay relative to control; format: functional; summary of the method: as §1
[12] = system: PC-3; experiment: Cytotoxicity against human PC3 cells […] Staphylococcus saprophyticus nitroreductase NtrB assessed as cell viability at 150 uM in presence of NADH as cofactor after 48 hrs by SRB assay relative to control; format: functional; settings: PC-3, 48 h, read-out: Activity; summary of the method: as §2
[13] = system: Hep 3B2; experiment: Cytotoxicity against human Hep3B cells assessed as cell viability after 24 hrs by MTT assay; format: functional, cell-based; summary of the method: as §1
[14] = substrate: NC(=O)c1cc(N2CC2)c([N+](=O)[O-])cc1[N+](=O)[O-]; experiment: Substrate activity at Bacillus amyloliquefaciens nitroreductase ywrO assessed as Km using NADPH as cofactor in sodium phosphate buffer at pH 7.5 by HPLC analysis; format: ADME
[15] = substrate: O=[N+]([O-])c1ccc(N2CCCCC2)c([N+](=O)[O-])c1; experiment: (§3) Substrate activity at Staphylococcus saprophyticus nitroreductase NtrB assessed as Km using NADH as cofactor in Tris-Cl buffer at pH 7.5 by HPLC analysis; format: ADME
[16] = substrate: O=C(CC(F)(F)F)Nc1cc(N2CCOCC2)c([N+](=O)[O-])cc1[N+](=O)[O-]; experiment: as §3; format: ADME
[17] = substrate: CCC(=O)Nc1cc(N2CCOCC2)c([N+](=O)[O-])cc1[N+](=O)[O-]; experiment: as §3; format: ADME
[18] = substrate: Nc1ccccc1Nc1ccc([N+](=O)[O-])cc1[N+](=O)[O-]; experiment: as §3; format: ADME
[19] = substrate: O=[N+]([O-])c1cc([N+](=O)[O-])c(Nc2ccc(S(=O)(=O)O)cc2)cc1Nc1ccc(S(=O)(=O)O)cc1; experiment: as §3; format: ADME
[20] = substrate: O=[N+]([O-])c1ccc(N2CCOCC2)c([N+](=O)[O-])c1; experiment: as §3; format: ADME
[21] = substrate: O=[N+]([O-])c1ccc(Nc2ccc3ccccc3c2)c([N+](=O)[O-])c1; experiment: Substrate activity at Staphylococcus saprophyticus nitroreductase NtrB assessed as Km using NADPH as cofactor in Tris-Cl buffer at pH 7.5 by HPLC analysis; format: ADME

COCCC(=O)Oc1cc(N2CCOCC2)c([N+](=O)[O-])cc1[N+](=O)[O-]
Activity [1]: >80% | viability at 48 h, up to 150 µM [2]: 51 to 80% | Activity [3]: >80% | viability at 24 h, up to 150 µM [4]: 51 to 80%

O=C(CC(F)(F)F)Nc1cc(N2CCOCC2)c([N+](=O)[O-])cc1[N+](=O)[O-]
fold change (FC) [5]: 4.73 | Retention_time [6]: 21.8 min | Activity [7]: 0.99 U/mg | Activity [1]: 51 - 80% | viability at 48 h, up to 150 µM [2]: 51 to 80% | Activity [3]: 51 - 80% | viability at 24 h, up to 150 µM [4]: > 80%

CCNc1ccc([N+](=O)[O-])cc1[N+](=O)[O-]
Activity [8]: >80% | Retention_time [6]: 16.92 min | IC50 [9]: 6.43 µM | Activity [1]: 51 - 80% | viability at 48 h, up to 150 µM [2]: > 80% | Activity [3]: 51 - 80% | Activity [10]: inactive | viability at 24 h, up to 150 µM [4]: > 80% | Activity [11]: >80%

O=[N+]([O-])c1ccc(N2CCC[C@H]2CO)c([N+](=O)[O-])c1
Retention_time [6]: 15.1 min | IC50 [9]: > 150 µM | Activity [1]: >80% | viability at 48 h, up to 150 µM [2]: > 80% | Activity [3]: >80% | Activity [10]: inactive | viability at 24 h, up to 150 µM [4]: > 80% | viability at 150 µM [12]: 50%

CC(C)CC(=O)Nc1cc(N2CCOCC2)c([N+](=O)[O-])cc1[N+](=O)[O-]
Retention_time [6]: 24.16 min | Activity [1]: 51 - 80% | viability at 48 h, up to 150 µM [2]: 51 to 80% | viability at 24 h, up to 150 µM [4]: 51 to 80% | IC50 [13]: 150 µM

O=[N+]([O-])c1ccc(N2CCCC(O)C2)c([N+](=O)[O-])c1 (stereo unspecified)
Retention_time [6]: 14.9 min | IC50 [9]: 150 µM | Activity [1]: >80% | viability at 48 h, up to 150 µM [2]: > 80% | Activity [3]: >80% | Activity [10]: inactive | viability at 24 h, up to 150 µM [4]: > 80% | viability at 150 µM [12]: 50%

CC(C)CC(=O)Oc1cc(N2CCOCC2)c([N+](=O)[O-])cc1[N+](=O)[O-]
Retention_time [6]: 24.6 min | Activity [1]: >80% | viability at 48 h, up to 150 µM [2]: 51 to 80% | Activity [3]: >80% | viability at 24 h, up to 150 µM [4]: 51 to 80%

O=[N+]([O-])c1ccc(N2CCOCC2)c([N+](=O)[O-])c1
fold change (FC) [5]: 1.25 | Activity [8]: >80% | Retention_time [6]: 19.38 min | IC50 [9]: > 150 µM | Activity [1]: 51 - 80% | viability at 48 h, up to 150 µM [2]: > 80% | Activity [3]: >80% | Activity [10]: inactive | viability at 24 h, up to 150 µM [4]: > 80% | viability at 150 µM [12]: 50% | Activity [11]: >80%

B1: Nitroreductase (Bacillus amyloliquefaciens) (protein)
chain: MKVLVLAVHPDMENSAVNKAWAEELKKHDELTVRELYKEYPDGQIDAEKERQLCEQYDRIVFQFPLYWYSAPPLLKTWMDHVLSYGWAYGSKGKALHGKELMLAVSVGAGEDAYQAGGSNHFTLSELLRPFQAMANFTGMTYLPAFALYGVNGADATDIHDNAKRLAAYIKKSF
Km [14]: 618 µM | kcat [14]: 8.2 s⁻¹ | kcat/Km [14]: 13300 M⁻¹ s⁻¹

B2: Putative nitroreductase (Staphylococcus saprophyticus subsp. saprophyticus ATCC 15305 = NCTC 7292) (protein)
chain: MINNNFEEILMNRKSVKVFDEQVKIPKAEMDEMIKKATTAPSSVNMQPWRFLVVESDEGKDTLRPLIRFNTRQNDSSAAMVVIFGDMKSQTNAEEIYGNAVKHDLMPEEVKQEMLKKVIPLYDNAPKEQMNDIVKIDSSLAAMQFMLVAKAHGYDTNPIGGFESDQIADAFGIDSERYVPVLIVAIGKAKNPAHGSYRLPTETVTKYV
Km [15]: 104 µM | kcat [15]: 0.404 s⁻¹ | kcat/Km [15]: 3900 M⁻¹ s⁻¹ | Km [16]: 9.95 µM | kcat [16]: 0.234 s⁻¹ | kcat/Km [16]: 26500 M⁻¹ s⁻¹ | Km [17]: 14 µM | kcat [17]: 0.37 s⁻¹ | kcat/Km [17]: 26500 M⁻¹ s⁻¹ | Km [18]: 137 µM | kcat [18]: 0.315 s⁻¹ | kcat/Km [18]: 2300 M⁻¹ s⁻¹ | Km [19]: 255 µM | kcat [19]: 3.4 s⁻¹ | kcat/Km [19]: 13300 M⁻¹ s⁻¹ | Km [20]: 444 µM | kcat [20]: 3.1 s⁻¹ | kcat/Km [20]: 6970 M⁻¹ s⁻¹ | Km [21]: 15.7 µM | kcat [21]: 0.1 s⁻¹ | kcat/Km [21]: 8270 M⁻¹ s⁻¹
